Screens deposited in PubChem by several laboratories.
The list is not random: actives were taken first. Their share in the collection is about 2.1%.
VIM-2 inhibitor – blocks Pseudomonas aeruginosa VIM-2 metallo-beta-lactamase | purified VIM-2, nitrocefin hydrolysis, epi-absorbance fluorescence | inhibition, % at 5.6 µM | actives 0.89% (n = 290,000);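 active = inhibition above the mean of all tested compounds plus 3 SD, cutoff set per screening run, cut at about 7.5% in these data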;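 note: red hydrolysis product quenches plate fluorescence so inhibitors raise well fluorescence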
SUMO HTRF inh – inhibitors of human SUMOylation (UBC9). actives 0.36% (n = 290,000). HTRF SUMOylation assay, SAE1/SAE2 + UBC9, in vitro. inhibition, % at 35 µM; in the data active = inhibition above about 50%, passing the limit was not always enough
Target sequence (P63279 whole entry, looked up): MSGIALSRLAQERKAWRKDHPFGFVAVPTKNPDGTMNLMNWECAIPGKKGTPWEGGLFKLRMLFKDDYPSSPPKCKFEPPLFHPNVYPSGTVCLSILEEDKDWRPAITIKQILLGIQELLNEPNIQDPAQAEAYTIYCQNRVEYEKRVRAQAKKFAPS
NS3 helicase inh – inhibitors of Hepatitis C virus NS3 helicase | NS3 helicase DNA unwinding, Cy5 molecular beacon fluorescence | inhibition, % at 10.9 µM | actives 0.56% (n = 290,000) | AID 1800;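 active = inhibition above the mean of all tested compounds plus 3 SD, set per campaign, cut at about 35% in these data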
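assay system = NS3 helicase fragment of HCV | buffer or medium = MOPS pH 6.5, MgCl2, DTT, Tween20, BSA | timing = 60 min unwinding reaction at 25 °C after ATP addition | signal = Cy5 beacon fluorescence read at start and 1 h | read-out basis = % inhibition of unwinding | control set = low DMSO, high thioflavine S at 110 µM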
IMP-1 inh – blocks Pseudomonas aeruginosa IMP-1 metallo-beta-lactamase | actives 0.45% (n = 290,000) | purified IMP-1, nitrocefin hydrolysis, epi-absorbance fluorescence | inhibition, % at 5.6 µM;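 active = inhibition above the mean plus 3 SD of all compounds in the same screening run, cut at about 4.5% in these data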
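System: purified recombinant IMP-1 beta-lactamase. Medium: Zinc- and detergent-supplemented HEPES buffer, pH 7.1. Compound: one 5.6 µM dose […]. Schedule: 15 min preincubation plus 25 min reaction at 25 °C. Technique: Epi-absorbance fluorescence, 480 nm excitation, 530 nm emission.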
DNA FID counter – displaces DNA intercalator in HCV helicase counter-screen. actives 0.17% (n = 290,000). DNA fluorescent intercalator displacement, fluorescence. inhibition, % at 7.9 µM; in the data active = inhibition above about 37%;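 note: higher means more ethidium bromide displaced from hairpin DNA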
Of the large screens only hits and unclear results are named; the others gave an inactive call.

CC(C)N(C)Cc1nnnn1CC(=O)N(C)Cc1cccc(Cl)c1	none
COc1cccc(/C=C2\Oc3cc(OC(=O)N4CCOCC4)ccc3C2=O)c1	none
O=C(NCc1ccccc1)c1cc(-c2ccncc2)nc2ccccc12	none
C/C(=N/NC(N)=S)c1cc2ccc(O)cc2oc1=O	none
CC(C)(C)CC(=O)Nc1cccc2c1CCCC2	IMP-1 inh 6.9
O=C(Nc1ccc(NC(=O)c2cccs2)cc1)c1cccs1	none
N#C/C(=C\c1ccc(OCc2ccc(Cl)cc2)cc1)C(=O)Nc1cccc(C(=O)O)c1	SUMO HTRF inh 54.2
NS(=O)(=O)c1ccc(CCNC(=O)CCS(=O)(=O)c2ccc(Br)cc2)cc1	IMP-1 inh 7.8
CCc1ccc2[nH]c(=O)c(-c3ccccc3)c(O)c2c1	none
COc1cc(NC(=O)CSc2ncnc3c2cnn3Cc2ccccc2)cc(OC)c1	IMP-1 inh 4.5
CC1(C)CC(=O)C=C(NCC(O)c2ccccc2)C1 (stereo not given)	none
Cc1nc(N2CCN(C(=O)c3ccco3)CC2)c2c3c(sc2n1)CCCC3	none
CCCS(=O)(=O)c1nc(S(=O)(=O)c2ccc(C)cc2)c(N2CCN(CCO)CC2)s1	none (no result: SUMO HTRF inh)
Cc1ccccc1-c1nc(C#N)c(N2CCCCC2)o1	none
COc1ccc(N2CCN(C(=O)CCc3nnc4ccc(N5CCCC5)nn34)CC2)cc1	none
COc1ccccc1NC(=O)CCc1nnc2ccc(N3CCN(C)CC3)nn12	none (no result: SUMO HTRF inh)
CC1CC(C)(C)NC(=S)N1CCC(=O)NCCc1ccc(Cl)cc1 (stereo not given)	none
CCCCN1C(=O)C(=Nc2cccc3cnccc23)c2ccccc21	SUMO HTRF inh 99
O=c1c2ccccc2nc(-c2ccco2)n1CCCn1ccnc1	VIM-2 inhibitor 8.1
COc1cccc(/C=N/N(C)C2=NS(=O)(=O)c3ccccc32)c1O	VIM-2 inhibitor 9.5
O=C(/C=C(\O)c1ccc(Cl)cc1)C(=O)NNC(=O)C(O)(c1ccccc1)c1ccccc1	NS3 helicase inh 54.4
COc1cccc2sc3ccc(C#CC4(N)CCCCC4)cc3c(=O)c12	VIM-2 inhibitor 9.0
Fc1ccc(-c2ccnc3nc(-n4cccc4)nn23)cc1	none
CCOc1ccc2c(c1)ncn2Cc1ccccc1	none
Cc1sc2nc(COC(=O)CNC(=O)c3ccc(C(C)(C)C)cc3)[nH]c(=O)c2c1C	IMP-1 inh 8.6
Cc1cccc(OCC(=O)Nc2nonc2NC(=O)COc2cccc(C)c2)c1	none (no result: SUMO HTRF inh)
CC(/C=N/n1c(-c2cccnc2)n[nH]c1=S)=C\c1ccccc1	none
CCOc1ccc(S(=O)(=O)NCc2ccc3c(c2)OCO3)cc1C(=O)O	none
CC[n+]1c(/C=C/N(C)c2ccccc2)n(-c2ccccc2)c2ccc(-c3nc4ccccc4s3)cc21	DNA FID counter 40.8
Oc1ccc(CN2CCCCC2)c2cccnc12	none
COc1ccccc1NC(=O)CS(=O)(=O)c1cn(CC(=O)N2CCCC2)c2ccccc12	none
CC1CCCCC1Nc1nc2ccc(Cl)cc2n2cnnc12 (stereo not given)	none
COc1ccc(-c2csc(Nc3cccnc3)n2)cc1OC	VIM-2 inhibitor 12
Cc1ccnc(NC(=O)c2cccc(NC(=O)c3ccccc3C)c2)c1	none
Fc1ccc(-c2ccnc3nc(N4CCOCC4)nn23)cc1	SUMO HTRF inh 51.9
CN(C)CCCNc1nc(-c2ccc(Cl)cc2)nc2ccccc12	DNA FID counter 54.2
COC(=O)C(C)Oc1ccc2c(c1)O/C(=C\c1ccco1)C2=O (stereo not given)	none
CCCn1c(SCC(=O)Nc2nnc(C)s2)nnc1C1CC1	VIM-2 inhibitor 7.8
CC(C)c1nc(SCC(=O)Nc2ccc(N(C)C)cc2)c2ccccc2n1	IMP-1 inh 5.2
CC1(C)Oc2ccc3ccc(=O)oc3c2/C(=C/NC2CCCCC2)C1=O	none
O=[N+]([O-])c1ccc(Cl)c2c1C1C=CCC1C(c1ccccn1)N2 (stereo not given)	none
COc1cc(Br)c(CNc2cc(C)ccc2C)cc1OC	IMP-1 inh 4.7
Cc1nn2c(-c3cccc(NC(=O)c4ccco4)c3)nnc2c2ccccc12	VIM-2 inhibitor 9.8
Cc1nn(-c2ccccc2)c2sc(C(=O)NNC(=O)COc3ccccc3)cc12	SUMO HTRF inh 55
O=C(NN=C1CCCCCC1)c1cccs1	none
Cc1c(C)[n+](=O)c(-c2ccc(Br)cc2)c(C)n1[O-]	none
NC(=O)N/N=C/c1coc2ccc3ccccc3c2c1=O	none
Cc1ccc(NC(=O)CSc2nc3ccccc3c(=O)n2CCCC(=O)N2CCCC2)cc1	IMP-1 inh 10.1
COc1ccc2c(c1)cc(C(=O)N[C@@H](CCSC)C(=O)N1CCC[C@H]1C(=O)O)n2C	VIM-2 inhibitor 11.9
CCC(C)Sc1cc(C)c(C#N)c2nc3ccccc3n12 (stereo not given)	VIM-2 inhibitor 10.1
O=C(O)c1cccc(-n2cccc2/C=C2/NC(=O)N(c3ccc(Cl)cc3)C2=O)c1	SUMO HTRF inh 90
Cc1[nH]c2ccccc2c1CCN(Cc1cccnc1)C(=S)NC(C)(C)C	none
Nc1c2ccccc2nc2ccccc12	DNA FID counter 51.3
COc1ccc(NC(=O)C(CC(C)C)NC(=O)C2CCCCC2)c(OC)c1 (stereo not given)	none
CC(C)N1CCc2c(sc(NC(=O)c3ccc4ccccc4c3)c2C(N)=O)C1	none
CC1CCN(C(=O)C2CCN(S(=O)(=O)c3cc(Cl)ccc3Cl)CC2)CC1	none
COc1ccc(CN2C(=O)Cc3c2nc(N)c2c(N)nc(N4CCOCC4)c(C#N)c32)cc1	SUMO HTRF inh 101
COc1ccc(F)c(CN2CCC(CO)(Cc3cccc(C(F)(F)F)c3)CC2)c1	DNA FID counter 39
Cc1ccc(C)c(OCC(=O)Nc2nonc2NC(=O)COc2cc(C)ccc2C)c1	SUMO HTRF inh 56.7
CCOC(=O)c1c(NC(C)=O)sc(/C(C)=N/Nc2ccc(C(=O)O)cc2)c1C	none
C[C@H](NC(=O)c1ccco1)C(=O)Nc1ccc(C#N)cc1	none
CCc1cccc(NC(=O)CCS(=O)(=O)c2ccc(Br)cc2)c1	IMP-1 inh 9.8
CCN(CC)Cc1cc2[nH]c3c4ccc(Cl)cc4ncc3c2cc1OC	DNA FID counter 58.8
CCCNc1nc2ccccc2n2c(C)nnc12	VIM-2 inhibitor 11.1
